Experimental data taken from ChEMBL document CHEMBL1122071, “Avermectin acyl derivatives with anthelmintic activity” (1982).

Columns and labels:
Assay type in all cases: functional
[1] = system: Trichostrongylus colubriformis; assay: Minimal dose necessary to eliminate > 83% of Trichostrongylus colubriformis infection in gerbils
Trichostrongylus axei [2] = assay: Anthelmintic efficacy against Trichostrongylus axei (T.a) in sheep at dose of 0.25 mg/kg administered orally; conditions: route oral
How it was run: (§1)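 Lambs experimentally infected with mixed gastrointestinal nematodes (H. contortus, O. circumcincta, T. axei, T. colubriformis, C. oncophora, Oe. columbianum) were dosed orally, 1–3 sheep per dose. An untreated infected group of 6 was included, with worm burdens given as the geometric mean number of worms per lamb. Efficacy was scored against adult and, where listed, EL4 stages.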

Cooperia oncophora [3] = assay: Anthelmintic efficacy against adult Cooperia oncopphora (C.o) in sheep at dose of 0.25 mg/kg administered orally; conditions: route oral; how it was run: as §1
Haemonchus contortus [4] = assay: Anthelmintic efficacy against adult Haemonchus contortus (H.c) in sheep at dose of 0.25 mg/kg administered orally; conditions: route oral; how it was run: as §1
[5] = system: Trichostrongylus colubriformis; assay: Anthelmintic efficacy against Trichostrongylus colubriformis (T.c) in sheep at dose of 0.25 mg/kg administered orally; conditions: route oral; how it was run: as §1
[6] = system: Oesophagostomum columbianum; assay: Anthelmintic efficacy against Oseophagostomum columbianum (Oe. c) in sheep at dose of 0.25 mg/kg administered orally; conditions: route oral; how it was run: as §1
[7] = system: Teladorsagia circumcincta; assay: Anthelmintic efficacy against adult Ostertagia circumcincta (O. c) in sheep at dose of 0.25 mg/kg administered orally; conditions: route oral; how it was run: as §1
[8] = system: Oesophagostomum columbianum; assay: Anthelmintic efficacy against Oseophagostomum columbianum (Oe. c) in sheep at dose of 0.25 mg/kg administered orally; 20-59%; how it was run: as §1
Cooperia oncophora [9] = assay: Anthelmintic efficacy against adult Cooperia oncopphora (C.o) in sheep at dose of 0.25 mg/kg administered orally; 60-89%; how it was run: as §1
[10] = system: Trichostrongylus colubriformis; assay: Anthelmintic efficacy against Trichostrongylus colubriformis (T.c) in sheep at dose of 0.25 mg/kg administered orally; 0-19%; how it was run: as §1
[11] = system: Teladorsagia circumcincta; assay: Anthelmintic efficacy against adult Ostertagia circumcincta (O. c) in sheep at dose of 0.25 mg/kg administered orally; 0-19%; how it was run: as §1
Trichostrongylus axei [12] = assay: Anthelmintic efficacy against Trichostrongylus axei (T.a) in sheep at dose of 0.25 mg/kg administered orally; 0-19%; how it was run: as §1
Haemonchus contortus [13] = assay: Anthelmintic efficacy against adult Haemonchus contortus (H.c) in sheep at dose of 0.25 mg/kg administered orally; 20-59%; how it was run: as §1

CC[C@H](C)[C@H]1O[C@]2(C=C[C@@H]1C)C[C@@H]1C[C@@H](C/C=C(\C)[C@@H](O[C@H]3C[C@@H](OC)[C@@H](O[C@H]4C[C@@H](OC)[C@@H](O)[C@H](C)O4)[C@H](C)O3)[C@@H](C)/C=C/C=C3\CO[C@@H]4[C@H](OC(C)=O)C(C)=C[C@@H](C(=O)O1)[C@]34O)O2
Dose [1]: 0.125 mg/kg

CC[C@H](C)[C@H]1O[C@]2(C=C[C@@H]1C)C[C@@H]1C[C@@H](C/C=C(\C)[C@@H](O[C@H]3C[C@@H](OC)[C@@H](O[C@H]4C[C@@H](OC)[C@@H](O)[C@H](C)O4)[C@H](C)O3)[C@@H](C)/C=C/C=C3\CO[C@@H]4[C@H](O[Si](C)(C)C(C)(C)C)C(C)=C[C@@H](C(=O)O1)[C@]34O)O2
Dose [1]: >2.5 mg/kg

CC[C@H](C)[C@H]1O[C@]2(CC(O)[C@@H]1C)C[C@@H]1C[C@@H](C/C=C(\C)[C@@H](OC3CC(OC)C(OC4CC(OC)C(OC(C)=O)C(C)O4)C(C)O3)[C@@H](C)/C=C/C=C3\CO[C@@H]4[C@H](OC)C(C)=C[C@@H](C(=O)O1)[C@]34O)O2 (some centres undefined)
Efficacy (Trichostrongylus axei [2]): >90% | Efficacy (Cooperia oncophora [3]): >90% | Efficacy (Haemonchus contortus [4]): >90% | Dose [1]: 0.06 mg/kg | Efficacy [5]: >90% | Efficacy [6]: >90% | Efficacy [7]: >90%

CCC(C)[C@H]1O[C@]2(CC(OC(C)=O)[C@@H]1C)C[C@@H]1C[C@@H](C/C=C(\C)[C@@H](OC3CC(OC)C(OC4CC(OC)C(OC(C)=O)C(C)O4)C(C)O3)[C@@H](C)/C=C/C=C3\COc4cc(C)cc(c43)C(=O)O1)O2 (some centres undefined)
Dose [1]: >2.5 mg/kg

CC[C@H](C)[C@H]1O[C@]2(CC(OC(C)=O)[C@@H]1C)C[C@@H]1C[C@@H](C/C=C(\C)[C@@H](OC3CC(OC)C(OC4CC(OC)C(O)C(C)O4)C(C)O3)[C@@H](C)/C=C/C=C3\CO[C@@H]4[C@H](OC)C(C)=C[C@@H](C(=O)O1)[C@]34O)O2 (some centres undefined)
Efficacy [8]: 20% | Efficacy (Cooperia oncophora [9]): 60% | Efficacy [10]: 0% | Dose [1]: 0.25 mg/kg | Efficacy [11]: 0% | Efficacy (Trichostrongylus axei [12]): 0% | Efficacy (Haemonchus contortus [13]): 20%

CC[C@H](C)[C@H]1O[C@]2(CC(OC(C)=O)[C@@H]1C)C[C@@H]1C[C@@H](C/C=C(\C)[C@@H](OC3CC(OC)C(OC4CC(OC)C(OC(C)=O)C(C)O4)C(C)O3)[C@@H](C)/C=C/C=C3\CO[C@@H]4[C@H](OC(C)=O)C(C)=C[C@@H](C(=O)O1)[C@]34O)O2 (some centres undefined)
Dose [1]: 0.5 mg/kg

CC[C@H](C)[C@H]1O[C@]2(CC(O)[C@@H]1C)C[C@@H]1C[C@@H](C/C=C(\C)[C@@H](OC3CC(OC)C(OC4CC(OC)C(O)C(C)O4)C(C)O3)[C@@H](C)/C=C/C=C3\CO[C@@H]4[C@H](O)C(C)=C[C@@H](C(=O)O1)[C@]34O)O2 (some centres undefined) [AVERMECTIN B2A]
Dose [1]: 0.0125 mg/kg
